Source: paper PMC5850608 (Molecular Biology and Evolution, 2017)
“Also recorded” adds a separate entry of the source.

Legend:
[1] = target: T1, EsemOR5 (Eriocrania semipurpurella, UniProt A0A2H4NTA6); test: Fluorescent calcium assay, HEK293 cells expressing EsemOrco and EsemOR5; type: cell-based; settings: for Response of EsemOR5-expressing cells in screening: compounds screened at 30 µM
T1 sequence (A0A2H4NTA6 1-419): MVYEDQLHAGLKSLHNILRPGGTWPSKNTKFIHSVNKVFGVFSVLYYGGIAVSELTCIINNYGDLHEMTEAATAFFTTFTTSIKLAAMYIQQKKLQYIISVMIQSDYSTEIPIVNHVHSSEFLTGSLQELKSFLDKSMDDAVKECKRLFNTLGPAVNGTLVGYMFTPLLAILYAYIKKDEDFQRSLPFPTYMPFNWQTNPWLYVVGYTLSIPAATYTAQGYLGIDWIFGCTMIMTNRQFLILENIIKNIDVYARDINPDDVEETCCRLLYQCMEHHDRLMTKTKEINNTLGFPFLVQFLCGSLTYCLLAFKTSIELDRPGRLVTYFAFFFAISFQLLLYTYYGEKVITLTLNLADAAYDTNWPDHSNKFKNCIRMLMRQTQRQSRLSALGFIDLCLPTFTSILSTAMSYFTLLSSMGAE
T1 sequence (A0A2H4NT96 1-482 partner): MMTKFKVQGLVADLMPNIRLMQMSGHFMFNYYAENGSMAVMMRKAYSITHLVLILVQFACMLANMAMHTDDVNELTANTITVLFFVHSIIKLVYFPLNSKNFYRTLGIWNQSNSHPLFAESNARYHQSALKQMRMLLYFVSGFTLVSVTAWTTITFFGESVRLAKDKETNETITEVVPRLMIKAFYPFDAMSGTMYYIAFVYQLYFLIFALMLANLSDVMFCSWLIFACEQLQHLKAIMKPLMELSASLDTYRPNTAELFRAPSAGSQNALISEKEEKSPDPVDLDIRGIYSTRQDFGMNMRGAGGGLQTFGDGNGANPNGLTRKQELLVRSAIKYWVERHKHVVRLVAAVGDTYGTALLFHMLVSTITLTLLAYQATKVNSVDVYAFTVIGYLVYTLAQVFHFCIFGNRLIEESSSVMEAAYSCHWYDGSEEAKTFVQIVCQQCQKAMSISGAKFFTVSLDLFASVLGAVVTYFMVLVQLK
Summary of the method: (§1)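 Inducible TREx HEK293 cells stably carry Myc-tagged Orco plus V5-tagged receptor; non-induced wells serve as control. Cells loaded 30 min RT with 1 µM Fluo4-AM, 0.2% pluronic, in DPBS (Ca2+, Mg2+, 1 mM probenecid, pH 7.1); fluorescence read 1 min after ligand. Screen at 30 µM; dose–response from 150 µM, 1/2 dilutions; Orco agonist 50 µM; 0.5% DMSO vehicle. Triplicate wells, three experiments; EC50 (95% CI) by nonlinear fit.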

[2] = tested on: E. sangii; settings: ref Kozlov etal. 1996; cited from earlier work
[3] = target: T2, EsemOR3 (Eriocrania semipurpurella, UniProt A0A2H4NT95); test: Fluorescent calcium assay, HEK293 cells expressing EsemOrco and EsemOR3; type: cell-based; settings: for Response of EsemOR3-expressing cells in screening: compounds screened at 30 µM
T2 sequence (A0A2H4NT95 1-441): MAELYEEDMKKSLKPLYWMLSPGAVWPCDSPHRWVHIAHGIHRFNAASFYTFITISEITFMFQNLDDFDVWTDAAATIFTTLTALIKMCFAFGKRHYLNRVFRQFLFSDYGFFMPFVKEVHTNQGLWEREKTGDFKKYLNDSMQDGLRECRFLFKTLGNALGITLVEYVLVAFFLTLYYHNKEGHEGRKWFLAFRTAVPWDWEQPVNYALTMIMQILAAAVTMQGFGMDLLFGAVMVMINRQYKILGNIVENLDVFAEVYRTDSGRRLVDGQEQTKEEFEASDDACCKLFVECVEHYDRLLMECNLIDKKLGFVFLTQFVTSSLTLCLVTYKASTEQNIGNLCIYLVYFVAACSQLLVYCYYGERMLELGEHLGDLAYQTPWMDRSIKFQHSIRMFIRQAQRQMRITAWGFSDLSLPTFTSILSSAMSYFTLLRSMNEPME
T2 sequence (A0A2H4NT96 1-482 partner): T1 sequence (A0A2H4NT96 1-482 partner)
Summary of the method: as §1

[4] = tested on: E. semipurpurella males; settings: cited from earlier work; for Effect on male sex pheromone attraction: ref Kozlov etal. 1996; for Attraction of E. semipurpurella: sex pheromone components, males but not females, ref Larsson etal. 2002
[5] = tested on: EsemOR6; test: Fluorescent calcium assay, HEK293 cells expressing EsemOrco and EsemOR6; type: cell-based, Eriocrania semipurpurella; settings: EsemOrco + EsemOR6 cell line, 50 μM, induced cells
Summary of the method: as §1

[6] = tested on: EsemOR4; test: Fluorescent calcium assay, HEK293 cells expressing EsemOrco and EsemOR4; type: cell-based, Eriocrania semipurpurella; settings: EsemOrco + EsemOR4 cell line, 50 μM, induced cells
Summary of the method: as §1

[7] = target: T3, EsemOR1 (Eriocrania semipurpurella, UniProt A0A2H4NTA3); test: Fluorescent calcium assay, HEK293 cells expressing EsemOrco and EsemOR1; type: cell-based
T3 sequence (A0A2H4NTA3 1-412): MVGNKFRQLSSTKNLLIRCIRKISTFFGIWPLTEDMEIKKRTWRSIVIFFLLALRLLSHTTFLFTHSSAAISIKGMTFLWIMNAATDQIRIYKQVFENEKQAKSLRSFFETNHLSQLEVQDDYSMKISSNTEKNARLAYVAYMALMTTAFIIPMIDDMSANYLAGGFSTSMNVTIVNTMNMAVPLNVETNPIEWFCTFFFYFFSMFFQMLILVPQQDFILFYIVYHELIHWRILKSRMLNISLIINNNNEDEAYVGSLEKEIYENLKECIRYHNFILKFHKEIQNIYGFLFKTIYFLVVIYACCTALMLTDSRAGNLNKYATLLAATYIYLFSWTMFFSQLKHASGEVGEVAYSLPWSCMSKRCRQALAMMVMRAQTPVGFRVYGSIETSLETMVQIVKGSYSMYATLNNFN
T3 sequence (A0A2H4NT96 1-482 partner): T1 sequence (A0A2H4NT96 1-482 partner)
Summary of the method: as §1

Response of EsemOR5-expressing cells in screening ([1]; induced cells) | Response of EsemOR3-expressing cells in screening ([3]; induced cells) | SMILES | other results
responded |  | CCC/C=C/COC(C)=O [(E)-2-Hexenyl acetate] | 
 | responded to a lesser extent | CCCCCCCCC(C)O (stereo not shown) [2-Decanol] | 
 | responded most strongly | CC/C=C\CCC[C@H](C)O [(2S,6Z)-6-Nonen-2-ol] | Response of EsemOR5-expressing cells in screening ([1]; induced cells, listed as (2 S, 6Z)-6-nonen-2-ol): activated the OR; EC50 [3]: 560 nM; Attraction of E. semipurpurella [4]: attractive to males
Weaker responses | less so | CCCCCCC[C@H](C)O [(S)-Nonan-2-ol] | 
responded | responded to a lesser extent | CC/C=C\CCOC(C)=O [(Z)-3-Hexenyl acetate] | 
 | responded to a lesser extent | CC(C)=CCC[C@@H](C)O [(R)-6-methyl-5-hepten-2-ol, (R)-6-Methyl-5-hepten-2-ol] | 
Weaker responses | less so | CC/C=C\CCC[C@@H](C)O [(2R, 6Z)-6-nonen-2-ol, (2R,6Z)-6-Nonen-2-ol] | Attraction of E. semipurpurella [4]: attractive to males
responded | responded to a lesser extent | CCCCCCC(C)O (stereo not shown) [2-Octanol] | 

Further lines, the compound ahead of its results:

SMILES | Response of EsemOR5-expressing cells in screening ([1]; induced cells) | Response of EsemOR3-expressing cells in screening ([3]; induced cells) | other results
CC/C=C\CCCC(C)=O [(Z)-6-Nonen-2-one] | responded most strongly | less so; also recorded: responded to some extent | EC50 [1]: 430 nM; Behavioural effect in E. sangii [2]: antagonist; Effect on male sex pheromone attraction ([4]; E. semipurpurella): antagonize male sex pheromone attraction
CCCCCC(O)CC (stereo not shown) [3-Octanol] |  | responded to a lesser extent | 
CCCCCCC(C)=O [2-Octanone] | responded | responded to a lesser extent | 
CCCCC[C@H](C)O [(S)-Heptan-2-ol] |  | less so; also recorded: responded to some extent | 
CCc1ccc(NC(=O)CSc2nnc(-c3cccnc3)n2CC)cc1 [VUAA1] |  |  | Response to Orco agonist (positive control) [5]: elicited responses in induced cells; Response to Orco agonist (positive control) ([1]; EsemOrco + EsemOR5 cell line, 50 μM, induced cells): elicited responses in induced cells; Response to Orco agonist (positive control) ([3]; EsemOrco + EsemOR3 cell line, 50 μM, induced cells): elicited responses in induced cells; Response to Orco agonist (positive control) [6]: elicited responses in induced cells; Response to Orco agonist (positive control) ([7]; EsemOrco + EsemOR1 cell line, 50 μM, induced cells): elicited responses in induced cells
CCCCCCCC(C)=O [Nonan-2-one] | Weaker responses | less so; also recorded: more weakly | Effect on pheromone attraction ([4]; E. semipurpurella, low concentration, ref Larsson etal. (2002)): increases pheromone attraction; Effect on male sex pheromone attraction ([4]; E. semipurpurella): antagonize male sex pheromone attraction
C=C1CC/C=C(\C)CC[C@@H]2[C@@H]1CC2(C)C [β-caryophyllene, β-Caryophyllene] |  |  | EC50 [7]: 2430 nM; Response of EsemOR1-expressing cells in screening ([7]; induced cells, compounds screened at 30 µM): responded
CCCCCCOC(C)=O [Hexyl acetate] | responded |  | 
